# M5 ag: CHRM5 agonism in calcium assay. 0.19% of 360,000 active. P08912. CHO-K1 hM5 cells, Fluo-8 calcium fluorescence; 0% DMSO wells, 100% maximal acetylcholine response. activation, % at 3 µM;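 active = activation above the run's mean over test compounds plus 3 SD, cut at about 23% in these data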;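 note: signal is peak over basal fluorescence ratio across the kinetic read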
# Target sequence (P08912 whole entry, looked up): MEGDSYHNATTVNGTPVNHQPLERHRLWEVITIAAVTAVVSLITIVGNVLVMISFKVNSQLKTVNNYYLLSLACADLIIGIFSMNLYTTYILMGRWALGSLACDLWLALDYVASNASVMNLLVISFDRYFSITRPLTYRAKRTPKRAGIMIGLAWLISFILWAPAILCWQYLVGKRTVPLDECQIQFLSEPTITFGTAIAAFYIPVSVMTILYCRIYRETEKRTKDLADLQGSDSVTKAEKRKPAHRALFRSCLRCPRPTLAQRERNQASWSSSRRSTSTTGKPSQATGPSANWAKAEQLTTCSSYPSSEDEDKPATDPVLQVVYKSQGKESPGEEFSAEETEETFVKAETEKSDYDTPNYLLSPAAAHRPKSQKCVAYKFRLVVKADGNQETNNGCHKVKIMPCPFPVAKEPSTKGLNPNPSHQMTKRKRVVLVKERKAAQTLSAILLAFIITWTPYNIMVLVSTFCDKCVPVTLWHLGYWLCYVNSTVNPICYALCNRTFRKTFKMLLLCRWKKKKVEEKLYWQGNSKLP
# M1 PAM: positive allosteric modulators of human M1 muscarinic receptor. P11229. activation, % at 3 µM. CHO-K1 hM1, Fluo-8 calcium fluorescence, ACh EC20; 0% = ACh EC20, 100% = maximal ACh. 0.088% of 360,000 active; in the data active = activation above about 19%, passing the limit was not always enough
# M5 PAM: CHRM5 positive allosteric modulation | AID 624038 | activation, % at 3 µM | CHO-K1 hM5, Fluo-8 calcium, ACh EC20 PAM; 0% = ACh EC20, 100% = ACh EC100 | 0.3% of 360,000 active | P08912;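 active = activation above the run cutoff, the mean activation of all test compounds plus 3 SD, cut at about 18% in these data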
#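 Assay system – human M5 receptor in CHO-K1 cells · Read-out – % activation, ACh-normalized · Technique – Fluo-8 calcium fluorescence · Dosing – single-point, 3 µM nominal · Incubation – Fluo-8 loading 80 min at 37 °C plus 30 min room temperature · Repeats – singlicate, one well per test compound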
# CHRM5 antagonist: CHRM5 antagonism in calcium assay; P08912; CHO-hM5 cells, Fluo-8 calcium fluorescence, ACh EC80; inhibition, % at 3 µM; 0.59% of 360,000 active;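 active = inhibition above a per-plate cutoff, the mean of that plate's test compounds plus 3 SD, cut at about 27% in these data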;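 note: 0% = acetylcholine EC80 with DMSO and 100% = DMSO without agonist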
# CHRM1 agonist: activates human CHRM1 receptor; CHO-K1 hM1, Fluo-8 calcium fluorescence, agonist mode; 0% DMSO, 100% acetylcholine EC100; activation, % at 3 µM; 0.33% of 360,000 active;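 active = activation above the run's mean compound activation plus 3 SD, cut at about 16% in these data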;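 note: peak over basal fluorescence ratio within a 140 s kinetic read after compound addition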
# M1 antag: blocks human M1 muscarinic receptor; inhibition, % at 3 µM; P11229; CHO-K1 hM1, Fluo-8 calcium fluorescence, ACh EC80 antagonist; AID 588852; 1.3% of 360,000 active;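 active = percent inhibition above its own plate's cutoff, namely the mean of that plate's compound wells plus 3 SD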;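 note: peak over basal fluorescence ratio during 140 s after agonist addition; 0% = ACh EC80 plus DMSO and 100% = DMSO alone without agonist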
# Numbers without * were called inactive; . = no result given; ! = a repeat was not active. Shown are actives, neighbours in structure and some others; about 2% of the full set was active somewhere.
SMILES,M5 ag,M1 PAM,M5 PAM,CHRM5 antagonist,CHRM1 agonist,M1 antag
O=C(/C=C/c1ccccc1)CC(O)(c1ccccc1)C(F)(F)F (centres undefined),-7,-22,-5,7,-9,28
Cc1noc(C)c1CSc1nc2ccccc2[nH]1,-4,-20,0,-3,-8,24*
O=C(Nc1cccc(-c2nc3ccccc3s2)c1)c1cccs1,-5,-5,-9,14,-11,30*
O=C(c1ccc(Cl)c(Cl)c1)N1CCC(=O)N([C@H](COCc2cccc(C(F)(F)F)c2)Cc2ccccc2)CC1,2,.,-10,15,.,.
CC1(C(=O)OCC(=O)Nc2ccc(C(N)=O)cc2)CC1(Cl)Cl (centres undefined),-2,11,8,1,-5,-17
CCN(CC)C(CNC(=O)c1cc(=O)[nH]c2ccccc12)c1ccccc1Cl (centres undefined),-8,-30,-10,7,-11,55*
CCc1ccc(CNC(=O)c2ccc3c(c2)NC(=O)C(N2CCOCC2)S3)cc1 (centres undefined),2,12,13,-10,2,-7
Cc1nc(C)c(-c2csc(Nc3ccc(Cl)cn3)n2)s1,0,7,-1,4,-6,-13
O=C(O)c1cn2c3c(ccc(Cl)c3c1=O)OCC2,-2,26*,6,4,1,-28
Cn1c(SCc2cccc([N+](=O)[O-])c2)nc2ccccc2c1=O,5,-13,-11,11,0,36*
CC(C)Cn1c(N)c(C(=O)COC(=O)Cc2cccs2)c(=O)n(C)c1=O,6,-12,-10,32*,3,30*
O=C(C(O)c1ccccc1)N1CCN(S(=O)(=O)c2ccc(F)c(F)c2)CC1 (centres undefined),3,.,4,2,.,.
COc1ccccc1N1CCN(C(=O)c2ccc(CS(=O)(=O)c3ccccc3OC)o2)CC1,34*,-3,-16,7,17*,12
CC1(c2nc3ccccc3[nH]2)CCC2=Nc3ccccc3CN21 (centres undefined),-6,.,-8,4,.,.
Fc1ccc(CN2CCN(c3ncnc4scc(-c5ccc(F)cc5)c34)CC2)cc1,-6,-5,-6,11,-1,11
O=C(CSc1nnc(Cc2ccccc2)o1)c1cc(F)ccc1F,-1,12,21*,3,-2,-9
[2H]c1c([2H])c([2H])c(C(=O)c2sc(N3CCCCCC3)nc2-c2ccccc2)c([2H])c1[2H],-6,-19,-11,1,-5,39*
CN(C/C=C/c1ccccc1[N+](=O)[O-])Cc1ccccc1,-22,-30,-18,11,-10,55*
CCc1ccc(C(=O)NNC(=O)C2CC(=O)N(Cc3ccccc3)C2)cc1 (centres undefined),-1,15,1,1,-1,-14
CCOc1ccccc1CN1CCCC(CNS(=O)(=O)c2ccc(OC)cc2)C1 (centres undefined),-9,-37,-5,13,-14,38*
Cc1cc(C)n2ncc(C(=O)NCCc3ccccc3)c2n1,1,7,4,3,-3,-25
N#Cc1ccc(C(=O)NCC(c2ccco2)N2CCCC2)cc1 (centres undefined),-5,5,1,-5,-5,-3
O=C(CCN1CCCCCC1)c1ccccc1,0,1,7,-9,4,-16
O=C1c2ccccc2C(c2nnnn2-c2ccc3c(c2)OCCO3)N1CCCN1CCOCC1 (centres undefined),0,.,-6,10,.,.
Nc1cc(S(=O)(=O)Nc2ccccc2Cl)ccc1N1CCOCC1,7,-3,-7,12,3,0
SMILES,M5 ag,M1 PAM,M5 PAM,CHRM5 antagonist,CHRM1 agonist,M1 antag
Nc1ccc(CSc2ccc(Cl)cc2)c(Cl)c1,-4,6,-3,12,-4,-15
COc1ccc(Nc2ncnc3ccccc23)c(OC)c1,-3,0,-5,-3,-3,3
Cc1ccccc1OCc1n(CC(=O)OC2CC(C)CCC2C(C)C)c2ccccc2[n+]1C (centres undefined),-9,-33,-19,44*!,-13,44*
CC[n+]1ccccc1/C=C/c1ccc(N(C)C)cc1,-4,7,0,-2,-6,-6
O=C(Nc1cccc(Cl)c1)Nc1csc([N+](=O)[O-])c1,2,0,-26,28*,6,26
Cc1ccc(CSC(Nc2ccc(F)cc2)=C(C#N)C#N)cc1,6,-12,-17,31*,-1,17
c1cnc2c(SCc3ccc(-c4nnco4)cc3)cccc2c1,-2,15,-1,15,16*,-45
c1ccc(Cc2noc(CN3CCN(C4CCc5ccccc5C4)CC3)n2)cc1 (centres undefined),-18,-27,-26,5,-8,88*
CCCCC1CC2=C(C(=O)OC(C)(C)O2)C(c2ccc3ccccc3c2)O1 (centres undefined),-1,-6,-4,-4,-5,-8
C=CCc1ccccc1OCC(O)CN1CCN(C(=O)OCC)CC1 (centres undefined),-10,-21,-3,7,43*,28
CC(=O)Nc1ccc(C(=O)N2CCc3cc4c(cc3C2C)OCCCO4)cc1 (centres undefined),-6,-33,-3,3,-13,57*
CC(C)c1cc(Cn2c3ccccc3c(=O)n2C(C)Cn2cc(C3=CCCCC3)nn2)on1 (centres undefined),0,.,1,-7,.,.

# Screening data from PubChem.
